# Screening results deposited in PubChem BioAssay by several laboratories.
# Mdm2 ligase inh: blocks human Mdm2 ubiquitin ligase activity; AID 1230; 210,000 compounds, 0.11% hits; signal enhancement, % at 5 µM; Q00987; cell-based MDM2 ubiquitination luciferase reporter, 2 h; 0 = plate control, 100 = twice control, blank-subtracted;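 active means signal enhancement of 30% or more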;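 further: luminescence tracks abundance of the self-degrading MDM2-luciferase fusion protein; higher signal means inhibition of MDM2 E3 ligase activity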
#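 Material: stable MDM2–luciferase fusion reporter cells / Quantity: 2000 cells/well / Dosing: single 5 µM compound dose, 0.2% final DMSO / Buffer or medium: DMEM / Schedule: 4 h cell settling then 2 h compound exposure, 37 °C / Detection: luminescence with SteadyLite reagent, 15 min at room temperature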
# NF-kB neuron act: compounds increasing NF-kB expression in human neuronal cells | NF-kB reporter expression; hits give high values | fold change at 12.5 µM | AID 1239 | 190,000 compounds, 1.6% hits; in the data active means fold change above about 3.3
# PERK inh: human PERK inhibition, primary cell-based screen. AID 1416. 220,000 compounds, 0.17% hits. Q9NZJ5. inhibition, % at 5.6 µM. CHO PERK-DD fusion, SEAP luminescence translation reporter;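 active means inhibition above the mean inhibition of all tested compounds plus 3 SD, set separately per screening campaign, cut at about 2.9% in these data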;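 further: PERK kinase domain activated by AP20187 dimerizer at 100 nM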
# STAT1 activator: activators of IFN-gamma induced STAT1 signaling. NIH 3T3 STAT1-luciferase reporter, luminescence; 100% = IFN-gamma alone, no compound. activation (% of control), % at 5.5 µM. 200,000 compounds, 2.6% hits. AID 932;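 active means activation above the screen-wide mean activation plus 3 SD, cut at about 130% in these data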
# APP 5'UTR act: APP 5'UTR luciferase reporter activation | activation, % at 2 µM | SH-SY5Y APP 5'UTR luciferase reporter, luminescence; zero percent = DMSO vehicle wells | 190,000 compounds, 1% hits;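 active means activation above a set limit, based on mean plus 3 SD of controls, cut at about 140% in these data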
# AHR act: human AHR activation | P35869 | AHR-responsive luciferase reporter cells, luminescence | activation, % at 5 µM | 320,000 compounds, 2.5% hits | AID 2796; in the data active means activation above about 47%
# Target sequence (P35869 whole entry, looked up): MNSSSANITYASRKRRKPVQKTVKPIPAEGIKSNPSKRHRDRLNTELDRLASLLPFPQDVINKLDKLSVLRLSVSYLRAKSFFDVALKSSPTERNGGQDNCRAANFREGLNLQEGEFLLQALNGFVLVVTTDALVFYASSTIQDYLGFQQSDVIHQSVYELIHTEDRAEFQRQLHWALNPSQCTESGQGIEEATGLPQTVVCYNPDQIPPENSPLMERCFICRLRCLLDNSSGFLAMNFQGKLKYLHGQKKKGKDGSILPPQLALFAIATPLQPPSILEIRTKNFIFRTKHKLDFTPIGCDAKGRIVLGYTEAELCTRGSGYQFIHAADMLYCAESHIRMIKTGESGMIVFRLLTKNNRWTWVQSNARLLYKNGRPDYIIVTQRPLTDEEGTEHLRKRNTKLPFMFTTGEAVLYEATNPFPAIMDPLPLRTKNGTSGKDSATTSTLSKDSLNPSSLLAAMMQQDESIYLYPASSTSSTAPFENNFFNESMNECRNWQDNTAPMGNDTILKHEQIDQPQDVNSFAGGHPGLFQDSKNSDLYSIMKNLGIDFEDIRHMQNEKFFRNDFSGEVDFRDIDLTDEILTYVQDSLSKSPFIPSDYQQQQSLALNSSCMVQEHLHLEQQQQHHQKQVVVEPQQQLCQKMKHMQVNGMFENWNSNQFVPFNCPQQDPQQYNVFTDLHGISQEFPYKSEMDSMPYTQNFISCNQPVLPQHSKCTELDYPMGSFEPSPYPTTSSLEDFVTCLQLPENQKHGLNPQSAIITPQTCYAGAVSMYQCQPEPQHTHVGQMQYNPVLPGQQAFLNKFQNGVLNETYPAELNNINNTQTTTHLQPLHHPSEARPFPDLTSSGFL
# Hits are given with their value; i = inactive; nt = no result given. A selection: hits, their analogues and other compounds. The true share with any hit is near 4.5%.
SMILES,Mdm2 ligase inh,NF-kB neuron act,PERK inh,STAT1 activator,APP 5'UTR act,AHR act
Cc1cc(C)cc(N(C(C)C(=O)NCc2ccc3c(c2)OCO3)S(C)(=O)=O)c1 (stereo unspecified),i,i,i,i,i,i
CCc1ccc(CC2S/C(=C(\C#N)C(C)=O)NC2=O)cc1 (stereo unspecified),i,i,i,i,i,i
COC(=O)Cc1[nH]c(=S)[nH]c1C(=O)OC,i,nt,i,nt,nt,i
Cc1cnc(C(=O)OCC(=O)Nc2cc(-c3cc(C)c(C)cc3C)nn2-c2ccccc2)cn1,nt,nt,nt,nt,nt,59.9
S=C(NCCc1ccccc1)NC1CCCCCC1,i,i,i,137.0,i,i
Cc1nn(-c2ccccc2)c(N)c1N=Nc1ccc2ccccc2c1,i,3.9,i,140.2,i,154.7
O=C(Cn1c(=O)c2cccn2c2cccnc21)N1CCN(c2ccccc2F)CC1,nt,nt,nt,nt,nt,i
COc1ccc(-c2coc3cc(OC4OC(CO)C(O)C(O)C4O)cc(O)c3c2=O)cc1 (stereo unspecified),nt,nt,nt,nt,nt,i
Cc1cc(=O)nc2c3ccccc3n(CC(=O)NC3CCCCC3)n12,nt,nt,nt,nt,nt,i
NC(=O)C1CCN(C(=O)C2c3ccccc3C(=O)N3CCc4ccccc4C23)CC1 (stereo unspecified),i,i,i,i,i,60.9
O=C(CSCc1ccc(Br)cc1)Nc1ccccc1C(=O)N1CCOCC1,nt,nt,nt,nt,nt,i
O=C(Nc1ccc(Br)cc1)c1csc(-c2ccncc2)n1,i,i,i,i,i,52.7
Cc1cc(-c2ccc(C(=O)O)s2)cnc1N,i,i,i,128.9,i,i
NC(=O)CC(NC(=O)Cc1ccc(Cl)cc1)c1ccc(NCCN2CCOCC2)c([N+](=O)[O-])c1 (stereo unspecified),nt,nt,nt,nt,nt,i
COc1ccc(/C=C/C(=O)NC2=NCCS2)cc1OC,i,i,i,132,i,i
Cc1ccc(S(=O)(=O)Nc2ccc(NC(=O)c3cccnc3)cc2)cc1,i,i,i,i,i,i
CCCn1nc(NC(=O)c2ccco2)c2cc3ccccc3nc21,i,i,i,i,i,i
Cc1cc(=O)[nH]c(N/N=C/c2c[nH]c3ccccc23)n1,i,nt,i,nt,nt,i
CN(C)c1ccc(CNC(=O)C2CCC(CNc3c(N4CCCCC4)c(=O)c3=O)CC2)cc1 (stereo unspecified),i,nt,i,nt,nt,i
CN(C)S(=O)(=O)c1cccc(NC(=O)c2cc3ccccc3o2)c1,i,i,i,i,i,i
CO/N=C/c1ccc(N2CCCC2)c([N+](=O)[O-])c1,i,i,i,129.6,i,i
Cc1ccn2c(NC3CCCC3)c(-c3ccccn3)nc2c1,i,i,i,i,i,77.1
Cc1cc(=O)[nH]c(Nc2ccc(Cl)cc2)n1,nt,nt,nt,nt,nt,i
Cc1ccc(/C=N/Nc2nc(Cl)c(Cl)cc2Cl)s1,i,i,i,147.0,i,54.2
CO/N=C\CC(=O)Nc1ccc(Oc2ccccc2)cc1,i,i,i,i,i,i
SMILES,Mdm2 ligase inh,NF-kB neuron act,PERK inh,STAT1 activator,APP 5'UTR act,AHR act
CCOC(=O)CCC(=O)N1CCNC(=O)C1,i,i,i,i,i,i
C=CCn1c(-c2cccs2)nc2nc3ccccc3nc21,i,i,i,i,i,70
Cc1cccnc1NCc1ccc(O)c2ncccc12,i,8.63,i,i,i,i
Cc1ccccc1-c1nnc(SCCOc2ccc3c(C)cc(=O)oc3c2)o1,i,i,i,i,i,i
O=C(NC1=NCCS1)c1cccc(OC(F)F)c1,i,4.09,i,140.2,150.2,i
O=C(O)COc1ccccc1/C=N/NC(=O)c1cc(-c2ccccc2)nc2ccccc12,i,nt,i,nt,nt,i
COc1ccc(NC(=O)c2cc(-c3ccncc3)nc3ccccc23)c(OC)c1,nt,nt,nt,nt,nt,56
O=C(NC(=S)NCc1ccccc1)c1ccccc1F,i,i,i,i,i,i
CC(=O)c1cnc(Nc2ccc(C)cc2)s1,i,i,i,137,i,i
CC1Cc2nc(SCC(=O)Nc3nc4ccccc4s3)n(C)c(=O)c2S1 (stereo unspecified),i,i,i,i,i,60.3
Cc1nc(NC(=O)/C=C/c2ccco2)sc1C,i,i,i,144,i,i
Nc1nc(Nc2ccc(Cl)cc2Cl)nc(C(F)(F)F)n1,i,i,i,140.2,i,i
N#Cc1cc(C#N)c(N2CCN(c3ccccn3)CC2)nc1N,i,i,i,135.5,i,i
C=CCNC(=S)Nc1cccc2[nH]ncc12,i,i,i,i,i,i
COC(=O)C1=C(C(=O)OC)[C@@H]2N(C)c3ccc(OC)cc3[C@@]23C[C@@H](C(=O)OC)N=C3N1,36,nt,nt,nt,nt,i
O=C(Nc1ccc(Cl)cc1)c1csc(-c2ccccc2)n1,i,i,i,i,i,96.8
COc1cccc(-c2csc(NC(C)=O)n2)c1,i,i,i,137.3,i,i
Cc1cc(C)c2c(N)c(C(=O)c3ccc(Cl)cc3Cl)sc2n1,i,i,i,i,nt,i
Cc1c(C=Nc2ccc(S(=O)(=O)CCO)cc2)c(O)[nH]c(=O)c1C#N,nt,nt,nt,nt,nt,i
Cc1ccccc1N/N=C1\CCCNC1=O,i,i,i,i,i,i
COc1ccc2oc(C(=O)OCC(=O)N3CCCC3=O)c(C)c2c1,nt,nt,nt,nt,nt,i
CCC(=O)c1cn([C@@H](CCC(OC)OC)CC(=O)OC(C)(C)C)cc1CC,nt,nt,nt,nt,nt,i
Cc1cc(/C=N/NC(=O)c2ccsc2)c(C)n1-c1cnccn1,i,i,i,i,i,77.5
O=C(Nc1ncc2c(n1)-c1ccccc1OC2)c1ccc(F)cc1,i,i,i,i,i,55.5
c1ccc(-c2nnc3sc(-c4ccncc4)nn23)cc1,i,i,i,i,nt,i
SMILES,Mdm2 ligase inh,NF-kB neuron act,PERK inh,STAT1 activator,APP 5'UTR act,AHR act
S=C(N/N=C/c1ccc2c(c1)OCO2)NC1CC2CCC1C2 (stereo unspecified),i,nt,i,nt,nt,68
O=C(CCCNC(=O)c1ccc(Cl)cc1)Nc1ccc(Br)cc1,nt,nt,nt,nt,nt,70.6
O=C(Nc1cccc(-c2csc(Nc3ccccc3)n2)c1)c1ccccc1,i,nt,nt,nt,nt,71
CC(C)(C)C(=O)O/N=C(\N)c1ccc(-c2csnn2)cc1,i,nt,i,nt,nt,i
COc1ccc(-n2nc3c(c2NC(=O)c2ccc(Br)o2)CS(=O)(=O)C3)cc1,nt,nt,nt,nt,nt,i
Cc1cc(Cl)c2cc3ccccc3cc2n1,i,nt,i,nt,nt,52.2
CC1CCc2ccccc2N1C(=N)N(C)C (stereo unspecified),i,i,i,i,i,i
CCCCNC(=O)c1cn(-c2ccc(OCC)cc2)c(=O)c2cc(OC)c(OC)cc12,i,i,i,i,i,i
C(=N\n1c2ccccc2c2ccccc21)/c1ccccc1,i,i,i,i,i,65.4
O=C(N/N=C/c1ccc2c(c1)OCO2)c1cccc2ccccc12,nt,nt,nt,nt,nt,i
O=C(Nc1ccccc1O)c1cccc(NC(=O)c2ccco2)c1,nt,nt,nt,nt,nt,54
CCOc1ccc(NC(=O)Cn2cncc2-c2ccc([N+](=O)[O-])cc2)cc1,i,i,i,i,i,i
